Measured values reported in ChEMBL document CHEMBL5329223, “Newly synthesized 6-substituted piperazine/phenyl-9-cyclopentyl containing purine nucleobase analogs act as potent anticancer agents and induce apoptosis via inhibiting Src in hepatocellular carcinoma cells” (RSC Med Chem, 2023).
Activity calls are given as the source filed them. The rule behind the calls is not given here.

Tests used:
Huh-7 [1] = assay: Cytotoxicity against human Huh-7 cells assessed as cell growth inhibition incubated for 72 hrs by SRB assay; format: functional, cell-based; conditions: Huh-7, 72 h
Outline: (§1)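 Cells seeded at 1000–3000 per well, treated after 24 h with 2.5–40 μM (40, 20, 10, 5, 2.5 μM) for 72 h, in duplicate or triplicate; DMSO negative control. Fixed with 10% TCA 1 h at 4 °C, stained with 0.4% SRB in 1% acetic acid, dye solubilized in 10 mM TBS, A515 read; OD normalized to DMSO control, IC50 from growth-inhibition curves.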

HCT-116 = assay: Cytotoxicity against human HCT-116 cells assessed as cell growth inhibition incubated for 72 hrs by SRB assay; format: functional, cell-based; conditions: HCT-116, 72 h; outline: as §1
MCF7 = assay: Cytotoxicity against human MCF7 cells assessed as cell growth inhibition incubated for 72 hrs by SRB assay; format: functional, cell-based; conditions: MCF7, 72 h; outline: as §1
HepG2 = assay: Cytotoxicity against human HepG2 cells assessed as cell growth inhibition incubated for 72 hrs by SRB assay; format: functional, cell-based; conditions: HepG2, 72 h; outline: as §1
Hep 3B2 = assay: Cytotoxicity against human Hep3B cells assessed as cell growth inhibition incubated for 72 hrs by SRB assay; format: functional, cell-based; outline: as §1
PLC = assay: Cytotoxicity against human PLC cells assessed as cell growth inhibition incubated for 72 hrs by SRB assay; format: functional, cell-based; outline: as §1
Mahlavu [2] = assay: Cytotoxicity against human Mahlavu cells assessed as cell growth inhibition incubated for 72 hrs by SRB assay; format: functional, cell-based; outline: as §1
[3] = Cytotoxicity against human FOCUS cells assessed as cell growth inhibition incubated for 72 hrs by SRB assay; format: functional, cell-based; outline: as §1
SNU-475 = assay: Cytotoxicity against human SNU-475 cells assessed as cell growth inhibition incubated for 72 hrs by SRB assay; format: functional, cell-based; conditions: SNU-475, 72 h; outline: as §1
SNU-182 = assay: Cytotoxicity against human SNU-182 cells assessed as cell growth inhibition incubated for 72 hrs by SRB assay; format: functional, cell-based; conditions: SNU-182, 72 h; outline: as §1
SNU-387 = assay: Cytotoxicity against human SNU-387 cells assessed as cell growth inhibition incubated for 72 hrs by SRB assay; format: functional, cell-based; conditions: SNU-387, 72 h; outline: as §1
SNU-398 = assay: Cytotoxicity against human SNU-398 cells assessed as cell growth inhibition incubated for 72 hrs by SRB assay; format: functional, cell-based; conditions: SNU-398, 72 h; outline: as §1
SNU-423 = assay: Cytotoxicity against human SNU-423 cells assessed as cell growth inhibition incubated for 72 hrs by SRB assay; format: functional, cell-based; conditions: SNU-423, 72 h; outline: as §1
SNU-449 = assay: Cytotoxicity against human SNU-449 cells assessed as cell growth inhibition incubated for 72 hrs by SRB assay; format: functional, cell-based; conditions: SNU-449, 72 h; outline: as §1
Huh-7 [4] = assay: Cytotoxicity against human Huh-7 cells assessed as cell growth inhibition at 0.625 to 5 uM measured upto 72 hrs by RT-CES analysis; format: functional, cell-based; conditions: dose 0.625-5 µM
Outline: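 Huh7 cells, 2000 per well, treated 24 h after seeding alongside DMSO control; cell index from impedance recorded every 30 min; plots for each concentration normalized to DMSO-treated cells.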

Huh-7 [5] = assay: Induction of morphological changes in human Huh-7 cells assessed as horseshoe-like condensed nuclei at 5 uM incubated for 72 hrs by Hoechst 33258 dye based microscopy; format: functional, cell-based
Outline: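 Huh7 cells on coverslips (50 000 per well) given 5 μM or DMSO 24 h after seeding for 72 h; permeabilized with ice-cold methanol 10 min, Hoechst 33258 stain 5 min in the dark, imaged by fluorescence microscopy with 40× objective.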

Huh-7 [6] = assay: Induction of cell cycle arrest in human Huh-7 cells assessed as increase in accumulation of cells at subG1 phase at 5 uM incubated for 72 hrs by PI staining based flow cytometry; format: functional
Outline: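 Huh7 and Mahlavu cells serum-starved 24 h to synchronize, then given 5 μM or DMSO in fresh growth medium for 72 h. Trypsinized, fixed in ice-cold 70% ethanol at least 3 h at −20 °C, PI-stained with a cell cycle kit, analyzed by flow cytometry for SubG1.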

Huh-7 [7] = assay: Induction of apoptosis in human Huh-7 cells assessed as increase in PARP-1 cleavage at 5 uM incubated for 72 hrs by Western blot analysis; format: functional, cell-based
Outline: (§2)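 Huh7 cells (300 000 per dish) treated 24 h after seeding with 5 μM or DMSO for 72 h. Immunoblot for PARP-1, phospho-Src Tyr416, Src, Rb, phospho-Rb Ser807/811, Cdk2; calnexin and actin as loading controls.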

[8] = target: Proto-oncogene tyrosine-protein kinase Src (Homo sapiens) (UniProt P12931); assay: Inhibition of Src activation in human Huh-7 cells assessed as decrease in phosphorylated Src level at 5 uM incubated for 72 hrs by Western blot analysis; format: cell-based; outline: as §2
[9] = target: Proto-oncogene tyrosine-protein kinase Src (Homo sapiens) (UniProt P12931); assay: Inhibition of Src activation in human Huh-7 cells assessed as decrease in phosphorylated Rb level at 5 uM incubated for 72 hrs by Western blot analysis; format: cell-based; outline: as §2
[10] = target: Proto-oncogene tyrosine-protein kinase Src (Homo sapiens) (UniProt P12931); assay: Inhibition of Src activation in human Huh-7 cells assessed as decrease in cyclin E level at 5 uM incubated for 72 hrs by Western blot analysis; format: cell-based; outline: as §2
[11] = target: Proto-oncogene tyrosine-protein kinase Src (Homo sapiens) (UniProt P12931); assay: Inhibition of Src activation in human Huh-7 cells assessed as decrease in Cdk2 level at 5 uM incubated for 72 hrs by Western blot analysis; format: cell-based; outline: as §2
Huh-7 [12] = assay: Upregulation of intracellular ATP level in human Huh-7 cells at 5 uM incubated for 72 hrs by Kinase Glo assay; format: functional, cell-based
Outline: (§3)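 Huh7 and Mahlavu cells grown 24 h, then treated with 5 μM for 72 h. Lysates protein-normalized by Bradford; ATP read by Kinase-Glo Plus luminescence per kit protocol. Staurosporine positive control, DMSO negative control.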

Mahlavu [13] = assay: Upregulation of intracellular ATP level in human Mahlavu cells at 5 uM incubated for 72 hrs by Kinase Glo assay; format: functional, cell-based; outline: as §3
[14] = target: ALK tyrosine kinase receptor (Homo sapiens) (UniProt Q9UM73); assay: Inhibition of human ALK at 5 uM by Kinomescan profiling analysis relative to control
Outline: (§4)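 Compounds in DMSO screened by KINOMEScan against a panel of human kinases for direct interaction, at 5000 nM or 10 000 nM depending on compound; scores calculated relative to DMSO negative control.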

[15] = target: Tyrosine-protein kinase BTK (Homo sapiens) (UniProt Q06187); assay: Inhibition of human BTK at 5 uM by Kinomescan profiling analysis relative to control; outline: as §4
[16] = target: T1, Discoidin domain-containing receptor 2 (Homo sapiens) (UniProt Q16832); assay: Inhibition of human DDR2 at 10 uM by Kinomescan profiling analysis relative to control; outline: as §4
T1 sequence (whole entry): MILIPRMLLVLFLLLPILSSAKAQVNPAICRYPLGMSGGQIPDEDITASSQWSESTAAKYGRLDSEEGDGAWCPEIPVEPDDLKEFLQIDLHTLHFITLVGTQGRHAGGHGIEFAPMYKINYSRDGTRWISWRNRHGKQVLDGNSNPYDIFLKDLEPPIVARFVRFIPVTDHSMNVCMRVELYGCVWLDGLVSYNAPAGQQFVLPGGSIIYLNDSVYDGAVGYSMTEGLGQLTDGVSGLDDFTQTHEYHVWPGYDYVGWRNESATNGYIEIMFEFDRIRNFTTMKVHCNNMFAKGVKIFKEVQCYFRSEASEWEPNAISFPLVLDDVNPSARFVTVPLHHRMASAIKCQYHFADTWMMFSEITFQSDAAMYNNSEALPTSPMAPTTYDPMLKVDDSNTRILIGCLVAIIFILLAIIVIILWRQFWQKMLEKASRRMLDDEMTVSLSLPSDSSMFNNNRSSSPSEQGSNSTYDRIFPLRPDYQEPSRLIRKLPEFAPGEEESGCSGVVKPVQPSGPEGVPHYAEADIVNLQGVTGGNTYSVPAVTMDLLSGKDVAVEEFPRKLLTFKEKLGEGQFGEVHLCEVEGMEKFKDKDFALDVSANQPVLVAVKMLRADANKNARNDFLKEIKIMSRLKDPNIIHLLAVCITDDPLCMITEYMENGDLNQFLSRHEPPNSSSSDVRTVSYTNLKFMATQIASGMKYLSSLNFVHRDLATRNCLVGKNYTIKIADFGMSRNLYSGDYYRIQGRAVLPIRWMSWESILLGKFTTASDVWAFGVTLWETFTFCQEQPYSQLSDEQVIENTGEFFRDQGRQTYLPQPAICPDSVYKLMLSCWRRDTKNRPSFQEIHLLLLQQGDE

Chain of Proto-oncogene tyrosine-protein kinase Src (Homo sapiens) (P12931 2-536 limits assumed): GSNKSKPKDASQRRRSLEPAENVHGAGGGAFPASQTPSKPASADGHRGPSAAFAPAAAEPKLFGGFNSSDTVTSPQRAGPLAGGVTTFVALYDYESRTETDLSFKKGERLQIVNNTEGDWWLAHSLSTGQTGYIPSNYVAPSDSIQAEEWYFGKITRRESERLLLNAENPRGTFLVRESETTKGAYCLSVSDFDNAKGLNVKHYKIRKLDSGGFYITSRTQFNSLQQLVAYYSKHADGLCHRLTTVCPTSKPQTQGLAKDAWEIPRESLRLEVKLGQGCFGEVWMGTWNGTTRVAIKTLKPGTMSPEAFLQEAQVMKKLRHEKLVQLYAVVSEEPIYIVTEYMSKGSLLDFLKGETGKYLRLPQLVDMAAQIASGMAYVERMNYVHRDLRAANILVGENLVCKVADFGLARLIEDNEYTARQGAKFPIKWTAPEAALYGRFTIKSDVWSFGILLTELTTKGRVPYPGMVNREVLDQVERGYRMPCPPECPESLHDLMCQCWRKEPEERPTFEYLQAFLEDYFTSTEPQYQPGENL
Chain of Tyrosine-protein kinase BTK (Homo sapiens) (Q06187 whole entry, the tested form may be a part): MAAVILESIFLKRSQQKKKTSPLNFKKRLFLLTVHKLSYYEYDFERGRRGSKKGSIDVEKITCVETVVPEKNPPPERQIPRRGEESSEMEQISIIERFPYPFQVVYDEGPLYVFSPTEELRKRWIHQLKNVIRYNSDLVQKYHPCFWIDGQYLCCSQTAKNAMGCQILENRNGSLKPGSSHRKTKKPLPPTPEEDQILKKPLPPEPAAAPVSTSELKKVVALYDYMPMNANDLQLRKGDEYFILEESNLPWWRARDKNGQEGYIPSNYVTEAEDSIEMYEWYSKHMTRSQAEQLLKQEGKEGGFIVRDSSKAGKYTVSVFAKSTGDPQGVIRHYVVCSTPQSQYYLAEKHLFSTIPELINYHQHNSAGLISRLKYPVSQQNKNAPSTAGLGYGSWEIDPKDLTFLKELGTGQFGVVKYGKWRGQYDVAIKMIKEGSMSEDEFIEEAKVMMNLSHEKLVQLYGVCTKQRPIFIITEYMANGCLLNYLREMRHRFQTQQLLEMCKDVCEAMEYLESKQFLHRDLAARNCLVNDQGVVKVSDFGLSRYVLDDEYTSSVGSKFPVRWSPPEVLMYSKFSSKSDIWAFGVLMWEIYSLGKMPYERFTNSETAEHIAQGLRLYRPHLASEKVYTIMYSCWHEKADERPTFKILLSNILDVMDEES
Chain of ALK tyrosine kinase receptor (Homo sapiens) (Q9UM73 19-1620 limits assumed): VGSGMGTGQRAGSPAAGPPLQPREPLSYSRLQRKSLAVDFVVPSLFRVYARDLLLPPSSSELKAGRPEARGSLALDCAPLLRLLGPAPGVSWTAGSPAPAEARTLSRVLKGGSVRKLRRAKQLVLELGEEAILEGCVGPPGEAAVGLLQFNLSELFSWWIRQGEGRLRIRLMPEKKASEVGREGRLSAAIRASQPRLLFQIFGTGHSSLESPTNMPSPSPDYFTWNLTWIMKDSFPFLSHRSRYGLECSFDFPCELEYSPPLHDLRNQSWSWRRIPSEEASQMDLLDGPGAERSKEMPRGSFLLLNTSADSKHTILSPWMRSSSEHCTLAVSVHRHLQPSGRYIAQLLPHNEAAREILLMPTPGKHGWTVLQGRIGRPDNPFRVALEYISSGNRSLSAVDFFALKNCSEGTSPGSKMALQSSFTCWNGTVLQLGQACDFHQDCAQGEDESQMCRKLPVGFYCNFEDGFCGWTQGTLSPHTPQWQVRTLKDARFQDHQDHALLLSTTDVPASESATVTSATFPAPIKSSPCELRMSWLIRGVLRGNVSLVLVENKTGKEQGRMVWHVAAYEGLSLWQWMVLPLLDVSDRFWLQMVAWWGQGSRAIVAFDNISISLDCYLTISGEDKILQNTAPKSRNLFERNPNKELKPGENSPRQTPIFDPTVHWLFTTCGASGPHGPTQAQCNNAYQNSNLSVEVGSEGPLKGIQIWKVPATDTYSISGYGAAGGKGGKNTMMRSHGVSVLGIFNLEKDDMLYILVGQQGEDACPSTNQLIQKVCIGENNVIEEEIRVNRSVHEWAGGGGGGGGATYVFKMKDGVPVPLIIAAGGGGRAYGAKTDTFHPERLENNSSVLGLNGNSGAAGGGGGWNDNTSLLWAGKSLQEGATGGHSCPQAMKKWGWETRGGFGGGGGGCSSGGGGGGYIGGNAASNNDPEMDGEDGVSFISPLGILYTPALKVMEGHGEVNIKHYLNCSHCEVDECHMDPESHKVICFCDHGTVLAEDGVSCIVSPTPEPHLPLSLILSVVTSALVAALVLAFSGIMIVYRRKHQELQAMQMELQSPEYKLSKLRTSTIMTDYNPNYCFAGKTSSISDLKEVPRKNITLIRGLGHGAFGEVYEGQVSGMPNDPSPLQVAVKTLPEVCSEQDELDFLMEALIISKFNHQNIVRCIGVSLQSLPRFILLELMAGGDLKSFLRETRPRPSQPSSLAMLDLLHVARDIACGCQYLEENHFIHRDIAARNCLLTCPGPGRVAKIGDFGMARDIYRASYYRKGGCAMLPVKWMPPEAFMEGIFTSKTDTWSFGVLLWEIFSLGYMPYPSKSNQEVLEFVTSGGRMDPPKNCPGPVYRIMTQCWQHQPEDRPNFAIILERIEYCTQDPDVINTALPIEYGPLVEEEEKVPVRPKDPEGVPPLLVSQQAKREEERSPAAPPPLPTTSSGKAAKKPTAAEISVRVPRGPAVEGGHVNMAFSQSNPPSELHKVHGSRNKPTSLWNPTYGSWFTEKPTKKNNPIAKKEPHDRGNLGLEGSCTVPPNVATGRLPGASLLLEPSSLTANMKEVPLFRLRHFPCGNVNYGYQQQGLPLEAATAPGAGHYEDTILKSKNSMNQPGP

## c1ccc(N2CCN(c3ncnc4c3ncn4C3CCCC3)CC2)cc1
Huh-7 [1]
  IC50: 1000 nM
HCT-116
  IC50: 2100 nM
MCF7
  IC50: 100 nM
HepG2
  IC50: 2400 nM
Hep 3B2
  IC50: < 100 nM
PLC
  IC50: 4000 nM
Mahlavu [2]
  IC50: 200 nM
[3]
  IC50: 600 nM
SNU-475
  IC50: 5800 nM
SNU-182
  IC50: 6000 nM
SNU-387
  IC50: 13000 nM
SNU-398
  IC50: 1200 nM
SNU-423
  IC50: 11000 nM
SNU-449
  IC50: 2000 nM
Huh-7 [4]
  growth inhibition (GI): Active
Huh-7 [5]
  Activity: Active
Huh-7 [6]
  Activity: Active
Huh-7 [7]
  Activity: Active
[8]
  inhibition: Active
[9]
  inhibition: Active
[10]
  inhibition: Active
[11]
  inhibition: Active
Huh-7 [12]
  Activity: Active
Mahlavu [13]
  Activity: Active
[14]
  inhibition: 13%
[15]
  inhibition: 1.9%

## c1ccc(Oc2ccc(-c3ncnc4c3ncn4C3CCCC3)cc2)cc1
Huh-7 [1]
  IC50: 700 nM
HCT-116
  IC50: 800 nM
MCF7
  IC50: 2800 nM
HepG2
  IC50: 2 nM
Hep 3B2
  IC50: 100 nM
PLC
  IC50: 6500 nM
Mahlavu [2]
  IC50: 100 nM
[3]
  IC50: 500 nM
SNU-475
  IC50: 2500 nM
SNU-182
  IC50: 65000 nM
SNU-387
  IC50: 20000 nM
SNU-398
  IC50: 200 nM
SNU-423
  IC50: 9900 nM
SNU-449
  IC50: < 100 nM
Huh-7 [4]
  growth inhibition (GI): Active
Huh-7 [5]
  Activity: Active
Huh-7 [6]
  Activity: Active
Huh-7 [7]
  Activity: Active
Huh-7 [12]
  Activity: inactive
Mahlavu [13]
  Activity: inactive
[16]
  inhibition: 6%
